Test results: article PMC4873422 (Molecular cancer therapeutics, 2016)

Experiments:
Assay type in all cases: cell-based, human
Pa03C + CAF19 co-culture = test: Monolayer proliferation assay; settings: 2:1 tumor:CAF co-culture, 72 h
Procedure, shortened: (§1)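 Monolayers were grown in DMEM with 10% serum at 37 °C, 5% CO2. Seeding was Pa03C tumor cells 2,000–3,000/well, EGFP-expressing CAF19 fibroblasts 4,000/well, or tumor plus CAFs at a 2:1 ratio. Test compound was added 24 h after seeding, and viability was read 72 h later. Dose-response data are Avg+SE, n=3–4. The 50% value came from a linear-regression fit at 50% survival.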

[1] = tested on: p-STAT3 (Y705) in Pa03C cells; test: Immunoblot of p-STAT3; settings: 10 μM, 4 hr pre-treatment, IL-6 25 ng/mL 15 min
Pa03C cells = test: Monolayer proliferation assay; settings: tumor cells (Pa03C), 72 h
Procedure, shortened: as §1

CAF19 cells = test: Monolayer proliferation assay; settings: CAFs (CAF19), 72 h
Procedure, shortened: as §1

Panc10.05 cells = test: Cell viability / proliferation screen; settings: 72 h, Avg ± SE, n=4–5
Procedure, shortened: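 Panc10.05 patient-derived PDAC cells (STR-verified) were grown in DMEM with 10% serum at 37 °C, 5% CO2. Monolayers were seeded at 2,000–3,000 cells/well, and test compound was added 24 h after seeding. MTS tetrazolium read-out was taken 72 h later. Data from 4–5 repeats were pooled, and ED50 was taken from a linear-regression fit where percent survival equalled 50%.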

| SMILES | IC50 (Pa03C + CAF19 co-culture) [µM] | phosphorylation of STAT3 at Y705 [1] | IC50 (Pa03C cells) [µM] | IC50 (CAF19 cells) [µM] | ED50 (Panc10.05 cells) [µM] |
| --- | --- | --- | --- | --- | --- |
| CN(CC(=O)N(Cc1ccc(C2CCCCC2)cc1)c1ccc(C(=O)O)c(O)c1)S(=O)(=O)c1c(F)c(F)c(F)c(F)c1F [BP-1-102] | 16.4 ± 0.6 | inhibited phosphorylation of STAT3 at Y705 | 19.1 ± 0.9 | 15.2 ± 2.7 | – |
| CN(CC(=O)N(Cc1ccc(C2CCCCC2)cc1)c1ccc(C(=O)O)cc1)S(=O)(=O)c1c(F)c(F)c(F)c(F)c1F [SH-4-54] | 11.8 ± 1.1 | inhibited phosphorylation of STAT3 at Y705 | 9.2 ± 1.7 | 7.6 ± 0.9 | 8.7 ± 1.9 |
